Activity calls are given as the source filed them. No cut-off for these calls is given here.
Tests used:
Rattus norvegicus [1] = test: The compound was tested in vivo for biochemical effect against the changes in different brain area levels of DOPA in reserpinized rat limbic system at dose 3.1 umol/kg; Partial effect; format: functional, organism-based
Procedure, shortened: (§1)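 Male Sprague-Dawley rats (200-300 g) pretreated with reserpine 5 mg/kg sc 18 h before. Injection volume 5 mL/kg, test solutions at neutral pH. DOPA and 5-HTP in limbic system, striatum and hemispheres measured by HPLC with electrochemical detection. Dose-response curves from four to six dose levels (n = 4) per brain area.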

Rattus norvegicus [2] = test: The compound was tested in vivo for biochemical effect against the changes in different brain area levels of DOPA in reserpinized rat corpus striatum at dose 3.1 umol/kg; Partial effect; format: functional, organism-based; procedure, shortened: as §1
Rattus norvegicus [3] = test: The compound was tested in vivo for biochemical effect against the changes in different brain area levels of DOPA in reserpinized rat hemispheres (mainly cortex)at dose 3.1 umol/kg; Inactive; format: functional, organism-based; procedure, shortened: as §1
D(3) dopamine receptor = D(3) dopamine receptor (Rattus norvegicus, UniProt P19020); test: In vitro binding affinity against cloned mammalian Dopamine receptor D3 expressed in CHO cells by, using [3H]-spiperone as radioligand; format: cell-based; details: read-out: Ki
D(3) dopamine receptor, sequence (P19020 whole entry): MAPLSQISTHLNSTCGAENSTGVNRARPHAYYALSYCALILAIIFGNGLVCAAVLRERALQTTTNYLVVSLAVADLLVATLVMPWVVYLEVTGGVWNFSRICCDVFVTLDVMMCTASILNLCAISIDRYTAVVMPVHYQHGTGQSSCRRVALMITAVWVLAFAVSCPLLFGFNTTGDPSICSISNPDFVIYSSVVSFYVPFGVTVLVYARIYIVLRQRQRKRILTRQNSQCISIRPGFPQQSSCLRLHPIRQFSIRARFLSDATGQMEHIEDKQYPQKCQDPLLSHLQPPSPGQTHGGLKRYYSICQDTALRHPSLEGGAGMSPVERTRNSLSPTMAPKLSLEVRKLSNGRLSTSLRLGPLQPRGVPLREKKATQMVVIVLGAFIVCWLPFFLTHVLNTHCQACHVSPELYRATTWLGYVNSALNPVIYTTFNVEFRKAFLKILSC

[4] = target: T1, 5-hydroxytryptamine receptor 1B (Homo sapiens, UniProt P28222); test: In vitro binding affinity against cloned mammalian 5-hydroxytryptamine 1D receptor beta expressed in CHO cells, by using [3H]5-HT as radioligand; format: cell-based
T1 sequence (P28222 whole entry): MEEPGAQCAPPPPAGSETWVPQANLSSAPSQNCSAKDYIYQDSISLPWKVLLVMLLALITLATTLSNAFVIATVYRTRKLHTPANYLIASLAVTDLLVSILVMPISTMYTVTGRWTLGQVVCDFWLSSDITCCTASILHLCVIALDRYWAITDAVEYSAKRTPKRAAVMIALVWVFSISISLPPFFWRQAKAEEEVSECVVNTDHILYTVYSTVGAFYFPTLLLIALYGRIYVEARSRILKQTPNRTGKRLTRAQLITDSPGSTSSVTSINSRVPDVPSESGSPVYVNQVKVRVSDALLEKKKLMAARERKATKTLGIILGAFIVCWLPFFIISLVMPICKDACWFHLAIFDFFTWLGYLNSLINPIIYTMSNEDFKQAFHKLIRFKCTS
Procedure, shortened: (§2)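 Membranes from CHO cells stably expressing the cloned receptor, made by mechanical disruption in ice-cold Tris/EDTA/EGTA pH 7.4 and differential centrifugation. [3H]serotonin at 1.7 nM in 50 mM Tris, 5 mM MgCl2, 0.1% ascorbic acid, pH 7.4. 11 drug concentrations in duplicate, 1 h at room temperature protected from light, then filtration. Excess serotonin defines nonspecific binding. One-site IC50 fit, Ki by Cheng-Prusoff.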

[5] = target: 5-hydroxytryptamine receptor 1D (Homo sapiens, UniProt P28221); test: In vitro binding affinity against cloned mammalian 5-hydroxytryptamine 1D receptor alpha expressed in CHO cells, by using [3H]5-HT as radioligand; format: cell-based
5-hydroxytryptamine receptor 1D, sequence (P28221 whole entry): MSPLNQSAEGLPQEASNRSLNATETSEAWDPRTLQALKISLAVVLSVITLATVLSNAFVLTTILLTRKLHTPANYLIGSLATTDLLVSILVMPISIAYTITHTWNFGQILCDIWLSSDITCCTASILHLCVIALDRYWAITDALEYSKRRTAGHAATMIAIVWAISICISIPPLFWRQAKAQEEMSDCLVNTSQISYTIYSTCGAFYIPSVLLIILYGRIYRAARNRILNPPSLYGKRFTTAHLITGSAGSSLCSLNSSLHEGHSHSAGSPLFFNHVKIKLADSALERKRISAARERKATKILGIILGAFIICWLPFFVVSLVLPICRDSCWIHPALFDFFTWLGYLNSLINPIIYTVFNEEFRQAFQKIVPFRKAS
Procedure, shortened: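 Competition binding on CHO-cell membranes (20-60 μg protein) in 50 mM Tris, 5 mM MgCl2, 0.1% ascorbic acid, pH 7.4. Nonspecific binding defined with excess serotonin. 11 drug concentrations, each in duplicate. Incubated 1 h at room temperature, protected from light, then filtered and scintillation counted. IC50 taken from a one-site fit; Ki by Cheng-Prusoff.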

D(2) dopamine receptor [6] = target: T2, D(2) dopamine receptor (Rattus norvegicus, UniProt P61169); test: In vitro binding affinity against cloned mammalian Dopamine receptor D2 expressed in CHO cells using [3H]U-86170 as radioligand; format: cell-based; details: read-out: Ki
T2 sequence (P61169 whole entry): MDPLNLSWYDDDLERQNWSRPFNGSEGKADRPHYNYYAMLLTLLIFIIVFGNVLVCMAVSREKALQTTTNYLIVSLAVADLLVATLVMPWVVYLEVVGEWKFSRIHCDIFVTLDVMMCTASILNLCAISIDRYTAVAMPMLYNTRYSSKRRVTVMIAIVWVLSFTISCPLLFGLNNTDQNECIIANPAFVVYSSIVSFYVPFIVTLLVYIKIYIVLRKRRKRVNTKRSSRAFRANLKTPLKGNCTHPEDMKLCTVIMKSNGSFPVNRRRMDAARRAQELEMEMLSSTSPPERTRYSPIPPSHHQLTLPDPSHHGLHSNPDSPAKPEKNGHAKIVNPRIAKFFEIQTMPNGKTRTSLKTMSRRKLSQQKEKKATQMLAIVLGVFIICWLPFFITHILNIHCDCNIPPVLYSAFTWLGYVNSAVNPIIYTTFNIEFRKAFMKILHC
Procedure, shortened: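 Membranes from CHO cells (20-60 μg protein) in 20 mM HEPES, 10 mM MgSO4, pH 7.4. Nonspecific binding defined with excess haloperidol. 11 concentrations, each in duplicate. Incubated 1 h at room temperature, then filtered and counted. IC50 from a one-site competition fit, converted to Ki by Cheng-Prusoff.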

D(2) dopamine receptor [7] = target: T2, D(2) dopamine receptor; test: Binding affinity rat Dopamine receptor D2 expressed in CHO-K1 cells by [3H]U-86170 displacement.; format: cell-based
Rattus norvegicus [8] = test: In vivo for biochemical effect against brain area levels of 5-HTP in reserpinized rat hemispheres (mainly cortex).; format: functional; procedure, shortened: as §1
[9] = target: T1, 5-hydroxytryptamine receptor 1B; test: The compound was tested in vitro for binding affinity against cloned mammalian 5-hydroxytryptamine 1D receptor beta expressed in CHO cells, by using [3H]5-HT as radioligand; format: cell-based; design: concentration or dose not given beside the values; details: concentration not given here; procedure, shortened: as §2
Rattus norvegicus [10] = test: In vivo changes in different brain area levels of 5-HTP in reserpinized rat limbic system.; format: functional
Procedure, shortened: (§3)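 Male Sprague-Dawley rats (200-300 g) pretreated with reserpine 5 mg/kg sc 18 h before. Injection volume 5 mL/kg at neutral pH. Brain-region 5-HTP measured by HPLC with electrochemical detection. Dose-response curves used four to six doses, n = 4.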

Rattus norvegicus [11] = test: The compound was tested in vivo for biochemical effect against the changes in different brain area levels of DOPA in reserpinized rat corpus striatum; format: functional; procedure, shortened: as §1
Rattus norvegicus [12] = test: The compound was tested in vivo for biochemical effect against the changes in different brain area levels of DOPA in reserpinized rat hemispheres (mainly cortex)at dose 12.5 uM/kg; inactive; format: functional, organism-based; procedure, shortened: as §1
Rattus norvegicus [13] = test: The compound was tested in vivo for biochemical effect against the changes in different brain area levels of DOPA in reserpinized rat limbic system; format: functional
Procedure, shortened: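 Rats (male Sprague-Dawley, 200-300 g) received reserpine 5 mg/kg sc 18 h before. Injections 5 mL/kg at neutral pH. DOPA accumulation measured by HPLC with electrochemical detection as an index of DA or NE synthesis rate. Four to six dose levels, n = 4. ED50 from a sigmoidal fit.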

Rattus norvegicus [14] = test: In vivo changes in different brain area levels of 5-HTP in reserpinized rat corpus striatum.; format: functional; procedure, shortened: as §3
Rattus norvegicus [15] = test: The compound was tested in vivo for biochemical effect against the changes in different brain area levels of DOPA in reserpinized rat hemispheres (mainly cortex)at dose 3.1 uM/kg; Inactive; format: functional, organism-based; procedure, shortened: as §1
Rattus norvegicus [16] = test: The compound was tested in vivo for biochemical effect against the changes in different brain area levels of DOPA in reserpinized rat corpus striatum at dose 3.1 uM/kg; Inactive; format: functional, organism-based; procedure, shortened: as §1
Rattus norvegicus [17] = test: The compound was tested in vivo for biochemical effect against the changes in different brain area levels of DOPA in reserpinized rat limbic system at dose 3.1 uM/kg; Inactive; format: functional, organism-based; procedure, shortened: as §1
Rattus norvegicus [18] = test: The compound was tested in vivo for biochemical effect against the changes in different brain area levels of DOPA in reserpinized rat corpus striatum at dose 12.5 uM/kg; Partial effect; format: functional, organism-based; procedure, shortened: as §1
Rattus norvegicus [19] = test: The compound was tested in vivo for biochemical effect against the changes in different brain area levels of DOPA in reserpinized rat limbic system at does 12.5 uM/kg; Partial effect; format: functional, organism-based; procedure, shortened: as §1
Rattus norvegicus [20] = test: The compound was tested in vivo for biochemical effect against the changes in different brain area levels of DOPA in reserpinized rat hemispheres (mainly cortex)at does 12.5 uM/kg; Inactive; format: functional, organism-based; procedure, shortened: as §1
Rattus norvegicus [21] = test: The compound was tested in vivo for biochemical effect against the changes in different brain area levels of 5-HTP in reserpinized rat limbic system at dose 3.1 uM/kg; Inactive; format: functional, organism-based
Rattus norvegicus [22] = test: The compound was tested in vivo for biochemical effect against the changes in different brain area levels of 5-HTP in reserpinized rat corpus striatum at dose 3.1 uM/kg; Inactive; format: functional, organism-based
Rattus norvegicus [23] = test: The compound was tested in vivo for biochemical effect against the changes in different brain area levels of 5-HTP in reserpinized rat hemispheres (mainly cortex)at dose 3.1 uM/kg; Inactive; format: functional, organism-based
Rattus norvegicus [24] = test: The compound was tested in vivo for biochemical effect against the changes in different brain area levels of DOPA in reserpinized rat corpus striatum at dose 12.5 uM/kg; Inactive; format: functional, organism-based; procedure, shortened: as §1
Rattus norvegicus [25] = test: The compound was tested in vivo for biochemical effect against the changes in different brain area levels of DOPA in reserpinized rat hemispheres (mainly cortex)at dose 12.5 uM/kg; Inactive; format: functional, organism-based
Rattus norvegicus [26] = test: (§4) The compound was tested in vivo for biochemical effect against the changes in different brain area levels of DOPA in reserpinized rat limbic system at dose 12.5 uM/kg; Partial effect; format: functional, organism-based; procedure, shortened: as §1
Rattus norvegicus [27] = test: as §4; format: functional, organism-based; remark: listed apart in the source

Ki (D(2) dopamine receptor [6]) [nM]	Structure (SMILES)	Ki (D(3) dopamine receptor) [nM]	Ki [4] [nM]	Ki [5] [nM]	Ki (D(2) dopamine receptor [7]) [nM]	other results
–	CCCN(CCC)[C@@H]1CCc2ccc3[nH]cc(C=O)c3c2C1	–	–	–	–	ED50 (Rattus norvegicus [1]): Weak activity; ED50 (Rattus norvegicus [2]): Weak activity; ED50 (Rattus norvegicus [3]): inactive
62	CCCN(CCc1ccccc1)C1CCc2ccc3[nH]cc(C=O)c3c2C1 (stereo not drawn)	81	56	2.8	–	–
–	CCCN(CC1CC1)C1CCc2ccc3[nH]ccc3c2C1 (stereo not drawn)	50	–	75	33	ED50 (Rattus norvegicus [8]): 0.18 µmol/kg; inhibition [9]: < 45%; ED50 (Rattus norvegicus [10]): 0.11 µmol/kg; ED50 (Rattus norvegicus [11]): 1.4 µmol/kg; ED50 (Rattus norvegicus [12]): inactive; ED50 (Rattus norvegicus [13]): 1.18 µmol/kg; ED50 (Rattus norvegicus [14]): 0.11 µmol/kg
–	CCCN(CCCc1ccccc1OC)C1CCc2ccc3[nH]ccc3c2C1 (stereo not drawn)	10	40	2.5	4.8	–
–	CCCN(CCC)CC1CCc2ccc3[nH]ccc3c2C1 (stereo not drawn)	–	–	–	> 1000	–
–	CCCN(CC1CC1)C1CCc2ccc3[nH]cc(C=O)c3c2C1 (stereo not drawn)	164	196	24	–	ED50 (Rattus norvegicus [8]): 0.34 µmol/kg; ED50 (Rattus norvegicus [15]): inactive; ED50 (Rattus norvegicus [16]): inactive; ED50 (Rattus norvegicus [17]): inactive; ED50 (Rattus norvegicus [10]): 0.23 µmol/kg; ED50 (Rattus norvegicus [14]): 0.33 µmol/kg
–	CCCN(CCC)[C@H]1CCc2ccc3[nH]cc(C=O)c3c2C1	–	–	–	–	ED50 (Rattus norvegicus [18]): Weak activity; ED50 (Rattus norvegicus [19]): Weak activity; ED50 (Rattus norvegicus [20]): inactive
–	CCCN(CCCCN1C(=O)CC(C)(C)CC1=O)C1CCc2ccc3[nH]ccc3c2C1 (stereo not drawn)	29	224	26	15	–
–	CCCNC1CCc2ccc3[nH]ccc3c2C1 (stereo not drawn)	115	483	69	48	–
90	CCCN(Cc1ccccc1)C1CCc2ccc3[nH]cc(C=O)c3c2C1 (stereo not drawn)	115	992	33	–	ED50 (Rattus norvegicus [15]): inactive; ED50 (Rattus norvegicus [16]): inactive; ED50 (Rattus norvegicus [17]): inactive; ED50 (Rattus norvegicus [21]): inactive; ED50 (Rattus norvegicus [22]): inactive; ED50 (Rattus norvegicus [23]): inactive
> 1000	O=Cc1c[nH]c2ccc3c(c12)CC(N1CCCCCC1)CC3 (stereo not drawn)	–	–	–	–	–
25	CCCN(CCc1cccs1)C1CCc2ccc3[nH]cc(C=O)c3c2C1 (stereo not drawn)	48	46	2	–	ED50 (Rattus norvegicus [8]): 0.11 µmol/kg; ED50 (Rattus norvegicus [27]): Weak activity; ED50 (Rattus norvegicus [25]): inactive; ED50 (Rattus norvegicus [10]): 0.082 µmol/kg; ED50 (Rattus norvegicus [18]): Weak activity; ED50 (Rattus norvegicus [14]): 0.044 µmol/kg
–	CN(C)C1CCc2ccc3[nH]ccc3c2C1 (stereo not drawn)	383	270	–	–	–
–	CCCN(CCc1cccs1)C1CCc2ccc3[nH]ccc3c2C1 (stereo not drawn)	5.5	–	13	5.5	inhibition [9]: < 45%

Structure (SMILES)	Ki (D(2) dopamine receptor [6]) [nM]	Ki (D(3) dopamine receptor) [nM]	Ki [4] [nM]	Ki [5] [nM]	Ki (D(2) dopamine receptor [7]) [nM]	other results
C=CCN(CCC)C1CCc2ccc3[nH]cc(C=O)c3c2C1 (stereo not drawn)	59	130	49	–	–	ED50 (Rattus norvegicus [8]): 0.19 µmol/kg; ED50 (Rattus norvegicus [24]): inactive; ED50 (Rattus norvegicus [25]): inactive; ED50 (Rattus norvegicus [10]): 0.19 µmol/kg; ED50 (Rattus norvegicus [26]): Weak activity; ED50 (Rattus norvegicus [14]): 0.16 µmol/kg
